The source made the active and inactive calls. The rule behind the calls is not given here.
Tests used:
UACC-257 = assay: Antitumor activity against human UACC257 cells after 48 hrs by sulforhodamine B assay; assay type: functional; details: UACC-257, 48 h
Outline: (§1)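 NCI-60 panel lines grown in RPMI 1640 with 5% FBS and 2 mM L-glutamine. Cells plated at 5,000–40,000/well by doubling time, given 24 h before drug, then exposed to five concentrations for 48 h at 37 °C. Time-zero plates fixed with TCA. Cells fixed with TCA, stained with 0.4% SRB, read at 515 nm. GI50 = 50% reduction in net protein increase versus control.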

SR = assay: Antitumor activity against human SR cells after 48 hrs by sulforhodamine B assay; assay type: functional
Outline: (§2)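 NCI-60 screen, suspension lines: grown in RPMI 1640 with 5% FBS and 2 mM L-glutamine. Seeded at 5,000–40,000 cells/well and preincubated 24 h at 37 °C, 5% CO2, with time-zero plates fixed. Five concentrations (10-fold or half-log) given for 48 h. Settled cells fixed with 80% TCA (16% final), then SRB-stained and read at 515 nm. GI50 is from the net growth relative to time zero and control.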

Hs-578T = assay: Antitumor activity against human Hs578T cells after 48 hrs by sulforhodamine B assay; assay type: functional
Outline: (§3)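 NCI-60 screen, adherent lines: grown in RPMI 1640 with 5% FBS and 2 mM L-glutamine. Seeded at 5,000–40,000 cells/well by doubling time and preincubated 24 h at 37 °C, 5% CO2, with time-zero plates TCA-fixed. Five concentrations (10-fold or half-log) given for 48 h. Fixed with cold TCA (10% final), then SRB-stained and read at A515. GI50 is 50% reduction of net protein increase versus control.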

HL-60(TB) = assay: Antitumor activity against human HL-60(TB) cells after 48 hrs by sulforhodamine B assay; assay type: functional; details: HL-60, 48 h
Outline: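 NCI-60 screen: cells grown in RPMI 1640 with 5% FBS and 2 mM L-glutamine, seeded at 5,000–40,000 cells/well and incubated 24 h at 37 °C, 5% CO2 before dosing. Five concentrations (10-fold or ½-log dilutions from DMSO stock), 48 h. Suspension cells fixed with 80% TCA (final 16%), stained with 0.4% SRB, A515 read. GI50 calculated against time-zero and control growth.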

M14 = assay: Antitumor activity against human M14 cells after 48 hrs by sulforhodamine B assay; assay type: functional; details: M14, 48 h; outline: as §3
HOP-62 = assay: Antitumor activity against human HOP62 cells after 48 hrs by sulforhodamine B assay; assay type: functional; details: HOP-62, 48 h; outline: as §3
HT-29 = assay: Antitumor activity against human HT-29 cells after 48 hrs by sulforhodamine B assay; assay type: functional; details: HT-29, 48 h; outline: as §3
PC-3 = assay: Antitumor activity against human PC3 cells after 48 hrs by sulforhodamine B assay; assay type: functional; details: PC-3, 48 h; outline: as §3
BT-549 = assay: Antitumor activity against human BT549 cells after 48 hrs by sulforhodamine B assay; assay type: functional; details: BT-549, 48 h; outline: as §3
SF-295 = assay: Antitumor activity against human SF295 cells after 48 hrs by sulforhodamine B assay; assay type: functional; details: SF-295, 48 h; outline: as §3
Bos taurus = species: Bos taurus; assay: Effect on bovine brain microtubule depolymerization assessed as decrease in absorbance at wavelength 340 nm after 15 mins
Outline: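 Bovine brain tubulin purified by three assembly/disassembly cycles followed by ion exchange. Tubulin at 2.5 mg/mL […] in 1 M glutamate, pH 6.6, with 4% DMSO, preincubated with compound at 0 °C for 15 min. 0.5 mM GTP then added and samples warmed to 37 °C. A340 monitored about 60 min.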

MCF7 = assay: Resistance factor, ratio of IC50 for drug-resistant […] human NCI/ADR cells expressing Pgp in absence of vinblastin to IC50 for drug-sensitive human MCF7 cells in presence of 50 nM vinblastin; assay type: functional
K562 = assay: Antitumor activity against human K562 cells after 48 hrs by sulforhodamine B assay; assay type: functional; details: K562, 48 h; outline: as §2
COLO 205 = assay: Antitumor activity against human COLO205 cells after 48 hrs by sulforhodamine B assay; assay type: functional; details: COLO 205, 48 h; outline: as §3
MDA-MB-468 = assay: Antitumor activity against human MDA-MB-468 cells after 48 hrs by sulforhodamine B assay; assay type: functional; details: MDA-MB-468, 48 h; outline: as §3
786-0 = assay: Antitumor activity against human 786-0 cells after 48 hrs by sulforhodamine B assay; assay type: functional; details: 786-0, 48 h; outline: as §3
NCI-H460 = assay: Antitumor activity against human NCI-H460 cells after 48 hrs by sulforhodamine B assay; assay type: functional; details: NCI-H460, 48 h; outline: as §3
MDA-MB-231 = assay: Antitumor activity against human MDA-MB-231 cells after 48 hrs by sulforhodamine B assay; assay type: functional; details: MDA-MB-231, 48 h; outline: as §3
UACC-62 = assay: Antitumor activity against human UACC62 cells after 48 hrs by sulforhodamine B assay; assay type: functional; details: UACC-62, 48 h; outline: as §1
NCI-H226 = assay: Antitumor activity against human NCI-H226 cells after 48 hrs by sulforhodamine B assay; assay type: functional; details: NCI-H226, 48 h; outline: as §3
HCT-15 = assay: Antitumor activity against human HCT15 cells after 48 hrs by sulforhodamine B assay; assay type: functional; details: HCT-15, 48 h; outline: as §3
HCT-116 = assay: Antitumor activity against human HCT116 cells after 48 hrs by sulforhodamine B assay; assay type: functional; details: HCT-116, 48 h; outline: as §3
ACHN = assay: Antitumor activity against human ACHN cells after 48 hrs by sulforhodamine B assay; assay type: functional; outline: as §3
NCI-H23 = assay: Antitumor activity against human NCI-H23 cells after 48 hrs by sulforhodamine B assay; assay type: functional; details: NCI-H23, 48 h; outline: as §3
SNB-19 = assay: Antitumor activity against human SNB19 cells after 48 hrs by sulforhodamine B assay; assay type: functional; details: SNB-19, 48 h; outline: as §3
CAKI-1 = assay: Antitumor activity against human Caki1 cells after 48 hrs by sulforhodamine B assay; assay type: functional; details: CAKI-1, 48 h; outline: as §3
Malme-3M = assay: Antitumor activity against human MALME-3M cells after 48 hrs by sulforhodamine B assay; assay type: functional; outline: as §3
SN12C = assay: Antitumor activity against human SN12C cells after 48 hrs by sulforhodamine B assay; assay type: functional; outline: as §3
DU-145 = assay: Antitumor activity against human DU145 cells after 48 hrs by sulforhodamine B assay; assay type: functional; details: DU-145, 48 h; outline: as §3
SK-OV-3 = assay: Antitumor activity against human SKOV3 cells after 48 hrs by sulforhodamine B assay; assay type: functional; details: SK-OV-3, 48 h; outline: as §3
HOP-92 = assay: Antitumor activity against human HOP92 cells after 48 hrs by sulforhodamine B assay; assay type: functional; details: HOP-92, 48 h; outline: as §3

SMILES: COc1cc(CCc2cn(Cc3ccccc3)c3nc(N)nc(C)c23)c(OC)c(OC)c1OC
- GI50 (UACC-257): 10.4 µM
- GI50 (SR): 2.35 µM
- GI50 (Hs-578T): 2.46 µM
- GI50 (HL-60(TB)): 2.06 µM
- GI50 (M14): 3.33 µM
- GI50 (HOP-62): 3.96 µM
- GI50 (HT-29): 3.6 µM
- GI50 (PC-3): 3.08 µM
- GI50 (BT-549): 9.75 µM
- GI50 (SF-295): 1.39 µM
- Activity (Bos taurus): Active
- Ratio IC50 (MCF7): 0.29
- GI50 (K562): 2.48 µM
- GI50 (COLO 205): 2.8 µM
- GI50 (MDA-MB-468): 2.82 µM
- GI50 (786-0): 4.5 µM
- GI50 (NCI-H460): 2.81 µM
- GI50 (MDA-MB-231): 3.69 µM
- GI50 (UACC-62): 2.13 µM
- GI50 (NCI-H226): 4.27 µM
- GI50 (HCT-15): 3.2 µM
- GI50 (HCT-116): 3.68 µM
- GI50 (ACHN): 9.36 µM
- GI50 (NCI-H23): 3.61 µM
- GI50 (SNB-19): 4.68 µM
- GI50 (CAKI-1): 2.5 µM
- GI50 (Malme-3M): 10.4 µM
- GI50 (SN12C): 6.86 µM
- GI50 (DU-145): 2.5 µM
- GI50 (SK-OV-3): 2.98 µM
- GI50 (HOP-92): 1.39 µM

From ChEMBL document CHEMBL1806466, “2-Amino-4-methyl-5-phenylethyl substituted-7-N-benzyl-pyrrolo[2,3-d]pyrimidines as novel antitumor antimitotic agents that also reverse tumor resistance” (Bioorg Med Chem, 2011)
